These results are taken from ChEMBL document CHEMBL3861950, “Design, synthesis and evaluation of novel 19F magnetic resonance sensitive protein tyrosine phosphatase inhibitors” (Medchemcomm, 2016).

The term IC50 denotes the point on the concentration scale where inhibition reaches its midpoint.

SMILES strings stand for the structures. Bounds are passed on as bounds.

Test [1] is described as follows: Inhibition of recombinant Mycobacterium tuberculosis PTPB using pNPP as substrate by spectrophotometric method. In outline: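 Recombinant enzyme made in-house. Substrate pNPP in 50 mM 3,3-dimethylglutarate buffer, pH 7.0, with 1 mM EDTA and 150 mM NaCl, at 25 °C, screened in 96-well format. p-Nitrophenol product read at 405 nm. Non-enzymatic pNPP hydrolysis was corrected using a control without enzyme.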

The target in test [2] is T1, Tyrosine-protein phosphatase non-receptor type 22 (Homo sapiens, UniProt Q9Y2R2).
T1 sequence (Q9Y2R2 whole entry): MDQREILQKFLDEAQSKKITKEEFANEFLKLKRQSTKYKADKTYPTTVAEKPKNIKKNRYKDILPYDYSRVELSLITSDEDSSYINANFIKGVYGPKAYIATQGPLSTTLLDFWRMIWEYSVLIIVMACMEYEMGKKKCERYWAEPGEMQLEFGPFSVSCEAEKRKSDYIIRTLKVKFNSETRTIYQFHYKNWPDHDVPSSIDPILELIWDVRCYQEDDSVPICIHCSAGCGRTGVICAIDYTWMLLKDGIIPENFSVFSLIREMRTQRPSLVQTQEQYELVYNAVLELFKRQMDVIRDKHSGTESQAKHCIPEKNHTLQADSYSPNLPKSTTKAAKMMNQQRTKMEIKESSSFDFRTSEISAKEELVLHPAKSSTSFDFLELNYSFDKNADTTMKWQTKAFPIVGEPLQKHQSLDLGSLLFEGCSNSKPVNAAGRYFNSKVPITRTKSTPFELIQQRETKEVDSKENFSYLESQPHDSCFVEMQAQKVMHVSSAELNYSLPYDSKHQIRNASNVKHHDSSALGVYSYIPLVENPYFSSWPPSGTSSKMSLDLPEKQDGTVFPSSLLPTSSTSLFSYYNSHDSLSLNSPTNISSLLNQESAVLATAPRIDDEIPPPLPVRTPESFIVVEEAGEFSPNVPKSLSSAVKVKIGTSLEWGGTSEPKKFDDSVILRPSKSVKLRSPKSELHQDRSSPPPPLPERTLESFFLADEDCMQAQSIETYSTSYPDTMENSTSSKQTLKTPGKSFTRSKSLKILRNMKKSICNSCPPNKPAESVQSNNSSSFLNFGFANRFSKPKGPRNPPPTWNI
Nature of the test: Inhibition of recombinant LYP (unknown origin) using pNPP as substrate by spectrophotometric method. The procedure, abridged: (§1)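 Recombinant PTP prepared in-house, assayed with pNPP substrate in 50 mM 3,3-dimethylglutarate buffer pH 7.0 containing 1 mM EDTA and 150 mM NaCl at 25 °C, in 96-well format. p-Nitrophenol product was quantified by absorbance at 405 nm. Non-enzymatic pNPP hydrolysis was corrected using a no-enzyme control.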

Test [3] deals with T2, Tyrosine-protein phosphatase non-receptor type 1 (Homo sapiens, UniProt P18031).
T2 sequence (P18031 whole entry): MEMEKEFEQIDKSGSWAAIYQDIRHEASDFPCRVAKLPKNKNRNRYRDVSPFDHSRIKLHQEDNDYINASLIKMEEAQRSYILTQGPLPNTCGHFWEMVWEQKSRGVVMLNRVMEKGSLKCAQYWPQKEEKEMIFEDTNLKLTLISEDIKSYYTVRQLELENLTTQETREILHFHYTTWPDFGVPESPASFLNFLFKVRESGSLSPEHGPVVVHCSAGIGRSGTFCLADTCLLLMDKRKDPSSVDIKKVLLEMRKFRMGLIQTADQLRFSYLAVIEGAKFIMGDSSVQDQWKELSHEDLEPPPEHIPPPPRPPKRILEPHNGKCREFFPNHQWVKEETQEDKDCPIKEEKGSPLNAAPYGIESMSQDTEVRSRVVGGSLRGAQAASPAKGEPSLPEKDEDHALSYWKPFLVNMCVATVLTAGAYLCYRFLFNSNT
The test can be described thus: Inhibition of recombinant PTP1B (unknown origin) using pNPP as substrate by spectrophotometric method. The procedure, abridged: as §1

Test [4] deals with T3, Tyrosine-protein phosphatase non-receptor type 11 (Homo sapiens, UniProt Q06124).
T3 sequence (Q06124 whole entry): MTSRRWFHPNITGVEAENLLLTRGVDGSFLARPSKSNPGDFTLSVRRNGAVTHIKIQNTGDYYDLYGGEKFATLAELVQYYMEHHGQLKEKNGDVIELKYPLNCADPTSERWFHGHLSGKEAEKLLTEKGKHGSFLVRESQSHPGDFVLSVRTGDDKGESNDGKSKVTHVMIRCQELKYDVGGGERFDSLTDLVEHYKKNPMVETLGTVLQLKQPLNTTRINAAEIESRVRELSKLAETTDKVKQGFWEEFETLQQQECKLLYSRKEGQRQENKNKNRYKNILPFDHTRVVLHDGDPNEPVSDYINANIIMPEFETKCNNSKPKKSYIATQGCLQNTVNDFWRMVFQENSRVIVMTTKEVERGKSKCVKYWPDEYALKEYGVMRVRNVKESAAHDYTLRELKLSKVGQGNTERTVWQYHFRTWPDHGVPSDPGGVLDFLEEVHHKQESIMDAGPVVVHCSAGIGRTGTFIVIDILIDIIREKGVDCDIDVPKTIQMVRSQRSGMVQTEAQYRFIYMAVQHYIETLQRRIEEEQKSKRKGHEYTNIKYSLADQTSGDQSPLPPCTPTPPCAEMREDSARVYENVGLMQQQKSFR
The test can be described thus: Inhibition of recombinant SHP2 (unknown origin) using pNPP as substrate by spectrophotometric method. The procedure, abridged: as §1

Test [5] addresses Tyrosine-protein phosphatase non-receptor type 13 (Homo sapiens, UniProt Q12923). The test can be described thus: Inhibition of recombinant FAP1 (unknown origin) using pNPP as substrate by spectrophotometric method. The procedure, abridged:
as §1

Test [6] concerns the target T4, Receptor-type tyrosine-protein phosphatase C (Homo sapiens, UniProt P08575).
T4 sequence (P08575 whole entry): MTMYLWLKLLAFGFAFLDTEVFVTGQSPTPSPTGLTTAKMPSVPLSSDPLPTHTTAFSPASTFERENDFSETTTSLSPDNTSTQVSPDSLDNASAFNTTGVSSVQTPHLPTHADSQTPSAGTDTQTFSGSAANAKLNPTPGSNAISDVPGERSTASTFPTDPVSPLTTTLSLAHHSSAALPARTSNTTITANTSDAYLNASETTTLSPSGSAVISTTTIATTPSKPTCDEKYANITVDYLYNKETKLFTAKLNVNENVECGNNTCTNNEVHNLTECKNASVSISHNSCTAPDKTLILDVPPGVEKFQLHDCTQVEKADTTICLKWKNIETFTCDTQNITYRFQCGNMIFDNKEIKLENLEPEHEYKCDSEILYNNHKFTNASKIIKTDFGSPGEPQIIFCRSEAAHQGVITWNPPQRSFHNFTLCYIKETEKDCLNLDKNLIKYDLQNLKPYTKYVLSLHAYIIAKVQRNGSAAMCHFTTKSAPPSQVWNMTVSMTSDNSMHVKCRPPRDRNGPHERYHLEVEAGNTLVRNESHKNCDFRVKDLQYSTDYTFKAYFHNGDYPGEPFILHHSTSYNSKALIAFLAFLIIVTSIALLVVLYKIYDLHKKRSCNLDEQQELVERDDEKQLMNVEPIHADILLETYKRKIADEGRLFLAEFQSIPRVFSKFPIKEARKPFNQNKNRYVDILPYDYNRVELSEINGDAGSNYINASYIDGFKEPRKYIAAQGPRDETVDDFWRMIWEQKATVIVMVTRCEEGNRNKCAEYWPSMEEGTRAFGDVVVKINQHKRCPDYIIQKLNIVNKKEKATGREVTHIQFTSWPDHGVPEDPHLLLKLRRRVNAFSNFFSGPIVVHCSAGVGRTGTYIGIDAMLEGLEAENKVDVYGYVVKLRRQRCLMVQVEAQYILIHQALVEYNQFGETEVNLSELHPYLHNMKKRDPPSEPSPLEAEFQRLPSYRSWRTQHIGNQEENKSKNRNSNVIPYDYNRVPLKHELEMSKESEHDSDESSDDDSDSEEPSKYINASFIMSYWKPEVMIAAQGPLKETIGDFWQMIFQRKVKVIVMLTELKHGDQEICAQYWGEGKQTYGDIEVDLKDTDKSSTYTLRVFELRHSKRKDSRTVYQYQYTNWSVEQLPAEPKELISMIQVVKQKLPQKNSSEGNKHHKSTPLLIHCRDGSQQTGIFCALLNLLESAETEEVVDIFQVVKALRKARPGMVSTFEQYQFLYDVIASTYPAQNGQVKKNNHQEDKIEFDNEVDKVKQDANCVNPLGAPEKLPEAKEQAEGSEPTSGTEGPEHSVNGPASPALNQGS
The test can be described thus: Inhibition of recombinant CD45 (unknown origin) using pNPP as substrate by spectrophotometric method. The procedure, abridged:
as §1

Chain of Tyrosine-protein phosphatase non-receptor type 13 (Q12923 whole entry): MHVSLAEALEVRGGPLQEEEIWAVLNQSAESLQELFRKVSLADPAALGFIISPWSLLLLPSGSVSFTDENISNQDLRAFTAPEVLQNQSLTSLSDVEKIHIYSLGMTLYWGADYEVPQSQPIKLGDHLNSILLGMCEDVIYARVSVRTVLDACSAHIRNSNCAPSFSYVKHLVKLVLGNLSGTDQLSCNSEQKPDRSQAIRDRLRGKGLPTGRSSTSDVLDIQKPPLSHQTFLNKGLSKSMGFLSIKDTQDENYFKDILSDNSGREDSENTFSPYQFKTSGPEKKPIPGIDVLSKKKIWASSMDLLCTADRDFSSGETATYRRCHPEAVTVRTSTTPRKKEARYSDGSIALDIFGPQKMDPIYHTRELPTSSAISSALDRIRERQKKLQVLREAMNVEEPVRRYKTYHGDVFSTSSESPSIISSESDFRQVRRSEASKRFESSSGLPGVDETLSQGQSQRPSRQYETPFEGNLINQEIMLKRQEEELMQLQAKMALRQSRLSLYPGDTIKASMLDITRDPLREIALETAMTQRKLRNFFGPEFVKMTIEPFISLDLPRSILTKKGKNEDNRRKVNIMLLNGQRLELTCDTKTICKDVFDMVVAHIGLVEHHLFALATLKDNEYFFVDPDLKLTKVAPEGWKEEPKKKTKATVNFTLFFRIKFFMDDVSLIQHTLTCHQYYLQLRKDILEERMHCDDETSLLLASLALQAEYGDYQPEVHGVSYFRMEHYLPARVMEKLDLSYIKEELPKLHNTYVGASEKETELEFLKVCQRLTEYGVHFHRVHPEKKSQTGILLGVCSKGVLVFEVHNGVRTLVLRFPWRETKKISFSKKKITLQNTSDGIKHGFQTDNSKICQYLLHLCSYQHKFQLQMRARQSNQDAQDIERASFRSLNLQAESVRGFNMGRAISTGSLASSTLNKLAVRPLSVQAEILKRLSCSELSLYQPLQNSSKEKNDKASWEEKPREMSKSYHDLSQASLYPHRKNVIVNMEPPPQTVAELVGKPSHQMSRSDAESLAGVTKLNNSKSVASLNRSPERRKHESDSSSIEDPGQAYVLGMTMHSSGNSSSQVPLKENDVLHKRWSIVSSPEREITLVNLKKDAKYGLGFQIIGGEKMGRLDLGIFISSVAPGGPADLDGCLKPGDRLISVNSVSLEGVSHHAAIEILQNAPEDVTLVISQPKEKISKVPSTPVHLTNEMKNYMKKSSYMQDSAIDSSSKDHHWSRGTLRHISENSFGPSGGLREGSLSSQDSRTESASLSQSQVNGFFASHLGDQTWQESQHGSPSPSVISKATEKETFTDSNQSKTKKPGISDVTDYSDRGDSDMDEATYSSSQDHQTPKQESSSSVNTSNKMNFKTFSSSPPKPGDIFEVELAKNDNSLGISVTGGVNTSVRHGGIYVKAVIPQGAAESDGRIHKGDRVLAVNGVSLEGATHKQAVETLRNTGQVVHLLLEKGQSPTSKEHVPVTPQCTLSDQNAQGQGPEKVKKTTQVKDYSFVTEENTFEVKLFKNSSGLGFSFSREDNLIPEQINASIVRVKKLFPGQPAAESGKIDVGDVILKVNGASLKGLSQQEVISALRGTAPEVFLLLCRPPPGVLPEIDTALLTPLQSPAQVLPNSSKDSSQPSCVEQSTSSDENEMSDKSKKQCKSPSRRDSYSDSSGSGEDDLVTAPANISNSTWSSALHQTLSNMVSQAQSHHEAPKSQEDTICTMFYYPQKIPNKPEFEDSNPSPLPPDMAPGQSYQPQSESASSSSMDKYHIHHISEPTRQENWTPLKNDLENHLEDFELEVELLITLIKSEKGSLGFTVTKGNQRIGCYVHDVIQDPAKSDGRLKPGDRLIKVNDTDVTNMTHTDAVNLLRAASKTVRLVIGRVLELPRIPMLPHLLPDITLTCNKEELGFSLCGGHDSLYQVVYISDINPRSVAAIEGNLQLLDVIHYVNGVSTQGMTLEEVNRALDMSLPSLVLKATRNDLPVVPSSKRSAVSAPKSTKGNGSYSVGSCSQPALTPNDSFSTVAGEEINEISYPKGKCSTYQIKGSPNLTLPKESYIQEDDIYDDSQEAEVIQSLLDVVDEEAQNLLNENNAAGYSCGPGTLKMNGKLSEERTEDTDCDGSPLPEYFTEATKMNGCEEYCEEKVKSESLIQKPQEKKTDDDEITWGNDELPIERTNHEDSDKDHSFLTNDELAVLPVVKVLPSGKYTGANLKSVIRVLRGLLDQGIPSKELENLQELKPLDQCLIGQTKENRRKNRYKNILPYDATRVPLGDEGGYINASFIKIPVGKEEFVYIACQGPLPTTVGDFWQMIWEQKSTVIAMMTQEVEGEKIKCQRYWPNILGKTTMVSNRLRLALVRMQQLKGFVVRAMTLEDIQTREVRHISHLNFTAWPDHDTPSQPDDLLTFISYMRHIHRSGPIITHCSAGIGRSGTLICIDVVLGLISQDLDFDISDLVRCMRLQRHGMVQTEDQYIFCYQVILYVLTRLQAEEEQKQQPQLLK

In the case of `O=C(COc1ccc2cc(C(O)(C(F)(F)F)C(F)(F)F)c(O)cc2c1)Nc1ccc(-c2ccccc2)cc1`, the IC50 was 4.8 µM in test [1]; above 20 µM in test [2]; above 20 µM in test [3]; 3.5 µM in test [4]; 2.8 µM in test [5]; 3.4 µM in test [6].
Consider `O=C(COc1ccc2cc(C(O)(C(F)(F)F)C(F)(F)F)c(O)cc2c1)Nc1ccccc1`, for which the 50% inhibitory concentration (IC50) in test [1] was 14.4 µM; in test [2] it was above 20 µM; in test [4] it was 19 µM; in test [5] it was above 20 µM; in test [6], above 20 µM.
`COc1ccc(CNC(=O)COc2ccc3cc(C(O)(C(F)(F)F)C(F)(F)F)c(O)cc3c2)cc1OC`: the IC50 is 18.1 µM in test [1]; above 20 µM in test [2]; above 20 µM in test [3]; above 20 µM in test [4]; above 20 µM in test [5]; above 20 µM in test [6].
On to `O=C(COc1ccc2cc(C(O)(C(F)(F)F)C(F)(F)F)c(O)cc2c1)N1c2ccccc2Sc2ccccc21`, for which the IC50 in test [1] was 2.9 µM; in test [2], 3.4 µM; in test [3] it was 6.6 µM; in test [4], 3.2 µM; in test [5] it was 2.2 µM; in test [6], 2.8 µM.
With `Oc1cc2ccccc2cc1C(O)(C(F)(F)F)C(F)(F)F`, the half-inhibitory concentration (IC50) in test [1] stood at 106 µM; in test [2], 134 µM; in test [3], 260 µM; in test [4], 115 µM; in test [5] it was 128 µM; in test [6], 112 µM.
Take `O=C(COc1ccc2cc(C(O)(C(F)(F)F)C(F)(F)F)c(O)cc2c1)NCc1ccccc1`: the half-inhibitory concentration (IC50) in test [1], in test [2], in test [3], in test [4], in test [5] and in test [6] was above 20 µM each time.
For `O=C(COc1ccc2cc(C(O)(C(F)(F)F)C(F)(F)F)c(O)cc2c1)Nc1nc2ccccc2s1`, the IC50 in test [1] is 2.6 µM; in test [2], 14.3 µM; in test [3] it was above 20 µM; in test [4] it was 12.8 µM; in test [5], 9.9 µM; in test [6] it was 10.9 µM.
`O=C(COc1ccc2cc(C(O)(C(F)(F)F)C(F)(F)F)c(O)cc2c1)NCCc1ccc(Cl)cc1Cl`: the IC50 amounted to 5.1 µM in test [1]; 6.9 µM in test [2]; 12.6 µM in test [3]; 6.7 µM in test [4]; 4.3 µM in test [5]; 5.2 µM in test [6].
For the compound `CC(C)c1ccc(NC(=O)COc2ccc3cc(C(O)(C(F)(F)F)C(F)(F)F)c(O)cc3c2)cc1`, the IC50 amounted to 7.3 µM in test [1]; 8.8 µM in test [2]; 17.2 µM in test [3]; 8.5 µM in test [4]; 6.5 µM in test [5]; 7.8 µM in test [6].
As for `O=C(COc1ccc2cc(C(O)(C(F)(F)F)C(F)(F)F)c(O)cc2c1)NCc1ccc(F)cc1`, the half-maximal inhibitory concentration (IC50) in test [1], in test [2], in test [3], in test [4], in test [5] and in test [6] was above 20 µM throughout.
On to `OC(c1ccccc1)(C(F)(F)F)C(F)(F)F`, for which the IC50 in test [1], in test [2], in test [3], in test [4], in test [5] and in test [6] was above 500 µM throughout.
Consider `Oc1c(C(O)(C(F)(F)F)C(F)(F)F)ccc2ccccc12`, for which the IC50 in test [1], in test [2], in test [3], in test [4], in test [5] and in test [6] was above 500 µM each time.
`CCCNC(=O)COc1ccc2cc(C(O)(C(F)(F)F)C(F)(F)F)c(O)cc2c1`: the IC50 in test [1], in test [2], in test [3], in test [4], in test [5] and in test [6] was above 20 µM throughout.
